Results pooled from the literature.
Target: Tyrosine-protein kinase HCK (HCK, Homo sapiens, UniProt P08631)

SMILES | assay | setting | endpoint | value
N#CC1(c2ccccn2)CCN(Cc2cc(C(=O)O)c(=O)n3ccccc23)CC1 | cell-free assay, competition with immobilised ligand | 1 µM | remaining binding | 100%
Nc1ncc(-c2nc(N3CCOCC3)nc(N3CCOCC3)n2)c(C(F)F)n1 | binding, competition with immobilised ligand | 10 µM | remaining binding | 77%
O=c1[nH]c2ccccc2n1C1CCN(Cc2ccc(-c3[nH]c4cc5ncnc5cc4nc3-c3ccccc3)cc2)CC1 | cell-free assay | 0.5 µM | remaining signal | 99.6%
Cn1cc(-c2cc(F)cc(N3CCn4c(cc5c4CCCC5)C3=O)c2CO)cc(Nc2ccc(N3CCN(C4COC4)CC3)cn2)c1=O | enzyme activity, inhibitor | 0.1 µM | inhibition | 9%
Cc1nn(C)cc1-c1nc2c(N3CCN(Cc4ccc(Cl)cc4)CC3)c(Cl)cnc2[nH]1 | binding, competition with immobilised ligand | 1 µM | remaining binding | 100%
COc1cc(Nc2ncc(F)c(Nc3ccc4c(n3)NC(=O)C(C)(C)O4)n2)cc(OC)c1OC | binding, competition with immobilised ligand | 10 µM | inhibition | 98%
CC(C)(C)c1cc(C=C(C#N)C#N)cc(Br)c1O | enzyme activity, inhibitor | 0.5 µM | remaining activity | 66.1%
Cn1cncc1[C@@](O)(COc1ccc(C#N)cc1-c1ccc(OC(F)(F)F)cc1)c1ccc(C#N)cc1 | cell-free assay, competition with immobilised ligand | 1 µM | remaining binding | 100%
Cn1cc(-c2cccc(N3CCc4c(sc5c4CC(C)(C)C5)C3=O)c2CO)cc(Nc2ccncn2)c1=O | enzyme activity, inhibitor | 1 µM | inhibition | 6%
COc1ncccc1-c1cnn2ccc(N3CCN(C(=O)OC(C)C)CC3)nc12 | binding, competition with immobilised ligand | 1 µM | remaining binding | 60%
